According to ChEMBL document CHEMBL4049413, “High-content screen using zebrafish (Danio rerio) embryos identifies a novel kinase activator and inhibitor” (Bioorg Med Chem Lett, 2017):
Active and inactive are the calls of the source. No cut-off for these calls is given here.

Columns and labels:
[1] = molecular target: Serine/threonine-protein kinase pim-2 (Homo sapiens) (UniProt Q9P1W9); assay: Inhibition of human PIM2 using RSRHSSYPAGT as substrate in presence of [gamma-33P]-ATP
[2] = organism: Danio rerio; assay: Induction of morphological changes in 6 hrs post fertilized zebra fish embryo assessed as defect in notochord development up to 200 uM by microscopic method; type: functional
Outline: (§1)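 Embryos staged and placed in 12-well plates in E3 medium with 1% DMSO within 6 hpf, ~30 embryos per well. Continuous exposure from 6–30 hpf at varied concentrations up to 200 uM. For the timing window, 100 uM exposure began at different developmental times and all embryos were scored at 30 hpf. Notochord, somite and tail phenotypes were scored by microscopy.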

[3] = organism: Danio rerio; assay: Induction of morphological changes in 6 to 14 hrs post fertilized zebra fish embryo assessed as defect in notochord development at 100 uM by microscopic method; type: functional; outline: as §1
[4] = molecular target: Death-associated protein kinase 3 (Homo sapiens) (UniProt O43293); assay: Activation of human DAPK3 using KKLNRTLSFAEPG as substrate in presence of [gamma-33P]-ATP
Death-associated protein kinase 3 (Homo sapiens), sequence (O43293 whole entry, looked up): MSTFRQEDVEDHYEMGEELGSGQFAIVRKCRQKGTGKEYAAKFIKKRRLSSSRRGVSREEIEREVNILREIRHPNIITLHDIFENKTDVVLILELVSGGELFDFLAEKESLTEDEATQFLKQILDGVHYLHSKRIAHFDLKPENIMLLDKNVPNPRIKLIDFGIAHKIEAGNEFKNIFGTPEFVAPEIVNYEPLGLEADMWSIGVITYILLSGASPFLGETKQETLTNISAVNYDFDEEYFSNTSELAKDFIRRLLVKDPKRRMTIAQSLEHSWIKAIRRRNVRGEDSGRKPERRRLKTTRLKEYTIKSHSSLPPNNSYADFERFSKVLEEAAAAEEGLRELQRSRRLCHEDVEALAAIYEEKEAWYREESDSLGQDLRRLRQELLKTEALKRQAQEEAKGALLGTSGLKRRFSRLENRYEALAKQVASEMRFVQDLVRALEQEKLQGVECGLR

[5] = organism: Danio rerio; assay: Induction of morphological changes in 6 hrs post fertilized zebra fish embryo assessed as defect in tail musculature by measuring downward c-bend of body axis up to 200 uM by microscopic method; type: functional; outline: as §1
[6] = organism: Danio rerio; assay: Induction of morphological changes in 30 hrs post fertilized zebra fish embryo assessed as defect in tail musculature by measuring downward c-bend of body axis up to 200 uM by microscopic method; type: functional; outline: as §1
[7] = organism: Danio rerio; assay: Toxicity in 6 to 30 hrs post fertilized zebra fish embryo assessed as death at 200 uM by microscopic method; conditions: zebrafish
Outline: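 Staged zebrafish embryos placed in 12-well plates in E3 embryo medium within 6 hpf and exposed from 6 to 30 hpf in E3 with 1% DMSO, with or without compound, ~30 embryos per group (at most 30 per well). Wells were inspected under a dissecting microscope, and death was scored as loss of embryonic structure.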

[8] = molecular target: Albumin (Bos taurus, UniProt P02769); assay: Binding affinity to bovine serum albumin by tryptophan quenching based HTS assay; type: ADME
Albumin, sequence (P02769 whole entry): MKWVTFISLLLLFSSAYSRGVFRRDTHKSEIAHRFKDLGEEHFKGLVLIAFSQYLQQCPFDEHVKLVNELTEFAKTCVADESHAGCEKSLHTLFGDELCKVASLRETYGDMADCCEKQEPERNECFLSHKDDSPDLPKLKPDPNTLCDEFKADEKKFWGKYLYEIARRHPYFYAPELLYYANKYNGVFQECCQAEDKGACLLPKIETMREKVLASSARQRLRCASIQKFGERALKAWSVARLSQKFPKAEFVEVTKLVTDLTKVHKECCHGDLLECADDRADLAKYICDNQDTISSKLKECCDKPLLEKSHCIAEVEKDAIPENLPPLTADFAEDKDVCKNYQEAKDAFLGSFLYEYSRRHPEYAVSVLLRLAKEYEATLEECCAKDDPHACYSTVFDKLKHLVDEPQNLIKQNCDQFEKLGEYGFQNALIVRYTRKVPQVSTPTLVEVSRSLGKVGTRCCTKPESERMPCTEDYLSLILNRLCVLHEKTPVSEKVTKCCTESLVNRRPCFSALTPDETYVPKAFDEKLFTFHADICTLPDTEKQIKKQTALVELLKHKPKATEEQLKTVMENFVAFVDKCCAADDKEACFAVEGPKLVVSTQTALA
Outline: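 Bovine serum albumin binding screened in HTS format by quenching of intrinsic BSA tryptophan fluorescence, Ex/Em 280/340 nm; IC50 derived from the quenching response.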

[9] = molecular target: Death-associated protein kinase 2 (Homo sapiens) (UniProt Q9UIK4); assay: Activation of human DAPK2 using KKLNRTLSFAEPG as substrate in presence of [gamma-33P]-ATP
Death-associated protein kinase 2 (Homo sapiens), sequence (Q9UIK4 whole entry, looked up): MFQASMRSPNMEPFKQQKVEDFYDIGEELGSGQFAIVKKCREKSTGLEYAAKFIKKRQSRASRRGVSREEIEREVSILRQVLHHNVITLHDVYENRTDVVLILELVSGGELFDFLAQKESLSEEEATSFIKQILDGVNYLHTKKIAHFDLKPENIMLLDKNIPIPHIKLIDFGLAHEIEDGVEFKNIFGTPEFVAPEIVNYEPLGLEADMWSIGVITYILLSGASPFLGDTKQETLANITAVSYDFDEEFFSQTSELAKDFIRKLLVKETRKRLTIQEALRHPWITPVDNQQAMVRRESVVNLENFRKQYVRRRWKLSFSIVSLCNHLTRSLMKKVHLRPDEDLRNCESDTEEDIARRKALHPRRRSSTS

[10] = organism: Danio rerio; assay: Induction of morphological changes in 14 hrs post fertilized zebra fish embryo assessed as defect in notochord development at 100 uM by microscopic method; type: functional; outline: as §1
[11] = organism: Danio rerio; assay: Induction of morphological changes in 22 hrs post fertilized zebra fish embryo at 100 uM by microscopic method; type: functional; outline: as §1
[12] = organism: Danio rerio; assay: Induction of morphological changes in 14 hrs post fertilized zebra fish embryo assessed as defect in somite development at 100 uM by microscopic method; type: functional; outline: as §1
[13] = organism: Danio rerio; assay: Induction of morphological changes in 6 to 14 hrs post fertilized zebra fish embryo assessed as defect in somite development at 100 uM by microscopic method; type: functional; outline: as §1
[14] = molecular target: Death-associated protein kinase 1 (Homo sapiens, UniProt P53355); assay: Activation of human DAPK1 using KKLNRTLSFAEPG as substrate in presence of [gamma-33P]-ATP
Death-associated protein kinase 1, sequence (P53355 whole entry): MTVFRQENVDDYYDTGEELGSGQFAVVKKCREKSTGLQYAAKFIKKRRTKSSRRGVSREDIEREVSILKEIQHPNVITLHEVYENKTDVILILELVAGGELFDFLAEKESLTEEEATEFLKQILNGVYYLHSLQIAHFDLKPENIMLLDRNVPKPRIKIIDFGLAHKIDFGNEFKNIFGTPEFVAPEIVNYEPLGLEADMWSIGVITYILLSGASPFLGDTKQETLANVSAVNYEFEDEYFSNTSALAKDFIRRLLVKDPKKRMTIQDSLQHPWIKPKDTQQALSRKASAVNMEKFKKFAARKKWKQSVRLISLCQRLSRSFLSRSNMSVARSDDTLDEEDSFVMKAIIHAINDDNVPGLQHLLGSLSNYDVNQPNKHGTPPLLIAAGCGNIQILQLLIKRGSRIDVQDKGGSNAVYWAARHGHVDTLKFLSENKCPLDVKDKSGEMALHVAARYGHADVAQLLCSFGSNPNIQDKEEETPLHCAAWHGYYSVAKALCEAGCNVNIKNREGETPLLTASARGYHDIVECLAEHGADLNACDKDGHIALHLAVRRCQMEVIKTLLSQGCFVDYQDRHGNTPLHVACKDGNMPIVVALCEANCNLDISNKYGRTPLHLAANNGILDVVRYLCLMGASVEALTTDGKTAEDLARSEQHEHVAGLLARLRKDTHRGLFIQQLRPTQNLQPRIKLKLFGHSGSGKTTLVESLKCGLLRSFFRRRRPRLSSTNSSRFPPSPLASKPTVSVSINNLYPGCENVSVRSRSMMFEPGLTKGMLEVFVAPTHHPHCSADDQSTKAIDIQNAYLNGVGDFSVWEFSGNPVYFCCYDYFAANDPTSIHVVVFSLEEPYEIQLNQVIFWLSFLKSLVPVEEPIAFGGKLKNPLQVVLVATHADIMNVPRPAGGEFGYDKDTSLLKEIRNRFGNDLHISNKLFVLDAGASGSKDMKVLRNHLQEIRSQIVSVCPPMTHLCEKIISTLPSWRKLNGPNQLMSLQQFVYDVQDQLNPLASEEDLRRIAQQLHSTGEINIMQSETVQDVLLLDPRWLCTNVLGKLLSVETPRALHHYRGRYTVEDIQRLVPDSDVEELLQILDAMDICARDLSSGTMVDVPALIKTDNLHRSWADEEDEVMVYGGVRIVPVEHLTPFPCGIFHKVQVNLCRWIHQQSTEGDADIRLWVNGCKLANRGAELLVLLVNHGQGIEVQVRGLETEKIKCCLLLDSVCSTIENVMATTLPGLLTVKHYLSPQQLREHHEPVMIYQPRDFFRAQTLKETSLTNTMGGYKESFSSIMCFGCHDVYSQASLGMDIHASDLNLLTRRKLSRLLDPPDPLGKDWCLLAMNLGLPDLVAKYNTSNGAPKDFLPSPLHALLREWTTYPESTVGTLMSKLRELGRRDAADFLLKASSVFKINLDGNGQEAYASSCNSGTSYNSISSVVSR

[15] = organism: Danio rerio; assay: Induction of morphological changes in 30 hrs post fertilized zebra fish embryo assessed as defect in notochord development up to 200 uM by microscopic method; type: functional; outline: as §1
[16] = organism: Danio rerio; assay: Induction of morphological changes in 30 to 48 hrs post fertilized zebra fish embryo by microscopic method; type: functional
[17] = molecular target: Serine/threonine-protein kinase pim-1 (Homo sapiens) (UniProt P11309); assay: Inhibition of human PIM1 using KKRNRTLTK as substrate in presence of [gamma-33P]-ATP
Serine/threonine-protein kinase pim-1 (Homo sapiens), sequence (P11309 whole entry, looked up): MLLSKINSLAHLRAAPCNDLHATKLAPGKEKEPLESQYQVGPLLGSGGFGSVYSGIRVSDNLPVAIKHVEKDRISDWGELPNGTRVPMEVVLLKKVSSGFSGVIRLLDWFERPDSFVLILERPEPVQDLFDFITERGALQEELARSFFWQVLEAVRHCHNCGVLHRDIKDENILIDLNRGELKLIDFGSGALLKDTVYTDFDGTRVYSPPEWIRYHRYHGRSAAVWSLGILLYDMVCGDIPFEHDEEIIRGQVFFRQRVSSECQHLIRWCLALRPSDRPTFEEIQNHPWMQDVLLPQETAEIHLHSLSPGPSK

[18] = organism: Homo sapiens; assay: Substrate activity at P-gp in human […] cells assessed as intracellular rhodamine123 accumulation at 50 uM after 2 hrs by fluorescence-based HTS assay; type: cell-based
Outline: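 MDA-MB-231 breast cancer cells in 96-well plates were pretreated with compound for 2 h, then intracellular rhodamine 123 accumulation was measured by fluorescence (Ex/Em 485/528). Verapamil at 20 uM served as positive control.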

[19] = molecular target: Serine/threonine-protein kinase pim-3 (Homo sapiens, UniProt Q86V86); assay: Inhibition of human PIM3 using RSRHSSYPAGT as substrate in presence of [gamma-33P]-ATP

Serine/threonine-protein kinase pim-2 (Homo sapiens), sequence (Q9P1W9 whole entry, looked up): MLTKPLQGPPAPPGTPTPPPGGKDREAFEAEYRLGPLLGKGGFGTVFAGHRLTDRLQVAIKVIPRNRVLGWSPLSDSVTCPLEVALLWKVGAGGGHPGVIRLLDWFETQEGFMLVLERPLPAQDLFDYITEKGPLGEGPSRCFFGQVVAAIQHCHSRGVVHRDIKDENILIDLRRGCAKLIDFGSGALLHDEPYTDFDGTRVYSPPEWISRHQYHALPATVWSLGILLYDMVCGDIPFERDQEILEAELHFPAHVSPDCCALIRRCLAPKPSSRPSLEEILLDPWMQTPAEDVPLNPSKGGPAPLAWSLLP

Q: O=C(COc1cccc2ccccc12)Nc1cccc(C(=O)O)c1 was tested. Which inhibition [1] did it give?
A: inactive

Q: And the Activity [2]?
A: Active

Q: And the Activity [3]?
A: Active

Q: What about the Activity [4] of the same molecule?
A: inactive

Q: What about the Activity [5] of the same molecule?
A: Active

Q: And the Activity [6]?
A: inactive

Q: And the Activity [7]?
A: Toxic

Q: And the IC50 [8]?
A: 23.3 µM

Q: What about the Activity [9] of the same molecule?
A: inactive

Q: What about the Activity [10] of the same molecule?
A: inactive

Q: What about the Activity [11] of the same molecule?
A: inactive

Q: What about the Activity [12] of the same molecule?
A: inactive

Q: What about the Activity [13] of the same molecule?
A: Active

Q: What about the EC50 [14] of the same molecule?
A: 39.5 µM

Q: And the Activity [15]?
A: inactive

Q: And the Activity [16]?
A: inactive

Q: And the inhibition [17]?
A: inactive

Q: What about the Activity [18] of the same molecule?
A: inactive

Q: What about the IC50 [19] of the same molecule?
A: 4.08 µM
